# From ChEMBL document CHEMBL1152946, “6-Amino-2-mercapto-3H-pyrimidin-4-one derivatives as new candidates for the antagonism at the P2Y12 receptors” (Bioorg Med Chem, 2009)
# Tests used:
# [1] = target: T1, Adenosine receptor A1 (Homo sapiens) (UniProt P30542); assay: Displacement of [3H]DPCPX from human adenosine A1 receptor expressed in CHO cells at 10 uM; format: cell-based
# T1 sequence (whole entry): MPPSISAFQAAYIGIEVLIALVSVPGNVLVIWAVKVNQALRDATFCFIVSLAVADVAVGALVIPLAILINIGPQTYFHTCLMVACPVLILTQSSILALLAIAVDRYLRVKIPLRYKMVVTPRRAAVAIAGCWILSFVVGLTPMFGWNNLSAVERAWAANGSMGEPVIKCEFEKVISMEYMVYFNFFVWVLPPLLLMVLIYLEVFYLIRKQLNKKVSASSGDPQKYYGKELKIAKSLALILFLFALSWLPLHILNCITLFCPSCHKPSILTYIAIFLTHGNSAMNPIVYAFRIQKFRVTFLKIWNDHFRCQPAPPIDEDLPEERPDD
# Outline: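 Membranes from CHO cells expressing hA1 (50 µg protein) were incubated with [3H]DPCPX 1 nM in 50 mM Tris HCl pH 7.4 for 120 min at 25 °C. Non-specific binding was defined with 10 µM CHA. Bound ligand was separated by GF/B filtration and counted by scintillation. Results are % displacement of specific binding at the bracketed test concentration, mean ± SEM of four experiments in triplicate.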
# [2] = target: Adenosine receptor A2b (Homo sapiens) (UniProt P29275); assay: Antagonist activity at human adenosine A2b receptor expressed in CHO cells expressed in inhibition of cAMP level; set-up: concentration or dose not given beside the values; conditions: concentration not given here
# [3] = Antiplatelet activity against 10^-6 M ADP-induced human platelet aggregation at 100 uM by light transmission aggregometry; format: functional
# Outline: (§1)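 Platelet-rich plasma came from healthy volunteers' blood collected in sodium citrate (9:1) and spun at 150g, 21 °C for 10 min. Samples were prewarmed to 37 °C with compound (10^-4 M) or vehicle, then ADP was added (final 10^-5 or 10^-6 M). Shape change and aggregation were followed by light transmission for 3 min. Results are % of vehicle aggregation, mean of at least 2 experiments.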
# [4] = target: Adenosine receptor A2a (Homo sapiens) (UniProt P29274); assay: Displacement of [3H]ZM241385 from human adenosine A2A receptor expressed in CHO cells at 10 uM; format: cell-based
# Outline: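 Membranes from CHO cells expressing hA2A (50 µg protein) were incubated with [3H]ZM-241385 1 nM in 50 mM Tris HCl with 10 mM MgCl2, pH 7.4, for 60 min at 4 °C. Non-specific binding was defined with 1 µM ZM-241385. Samples were filtered on GF/B and counted by scintillation. Results are % displacement at the tested concentration, mean ± SEM of four experiments in triplicate.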
# [5] = Antiplatelet activity against 10^-5 M ADP-induced human platelet aggregation at 100 uM by light transmission aggregometry; format: functional; outline: as §1
# [6] = target: Adenosine receptor A2b (Homo sapiens) (UniProt P29275); assay: Antagonist activity at human adenosine A2b receptor expressed in CHO cells expressed in inhibition of NECA-induced cAMP level; set-up: concentration or dose not given beside the values; conditions: concentration not given here
# [7] = target: T2, Adenosine receptor A3 (Homo sapiens) (UniProt P0DMS8); assay: Displacement of [125I]ABMECA from human adenosine A3 receptor expressed in CHO cells at 10 uM
# T2 sequence (whole entry): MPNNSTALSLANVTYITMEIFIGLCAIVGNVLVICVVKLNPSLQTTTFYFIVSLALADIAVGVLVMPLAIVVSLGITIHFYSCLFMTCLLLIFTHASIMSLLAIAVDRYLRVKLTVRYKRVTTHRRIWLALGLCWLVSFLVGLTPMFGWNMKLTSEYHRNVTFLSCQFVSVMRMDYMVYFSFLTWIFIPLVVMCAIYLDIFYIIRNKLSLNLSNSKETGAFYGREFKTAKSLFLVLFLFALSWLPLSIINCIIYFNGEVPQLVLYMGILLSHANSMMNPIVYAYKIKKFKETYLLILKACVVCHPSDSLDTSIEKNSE
# [8] = target: P2Y purinoceptor 12 (Homo sapiens, UniProt Q9H244); assay: Antagonist activity at human recombinant P2Y12 receptor expressed in CHO FlpIn cells assessed as reduction n 2-methylthio-ADP mediated inhibition of forskolin-induced cAMP response element-directed luciferase expression by bright-glo assay; format: functional, cell-based
# Outline: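 CHO FlpIN cells stably expressing human P2Y12 were transiently transfected with a pCRE-luc reporter. After 24 h they were switched to physiological salt solution and exposed to forskolin 1 µM ± 2-methylthio-ADP 10 nM plus varying antagonist concentrations (DMSO vehicle) for 3.5 h at 37 °C. Luminescence was read after lysis with Bright-Glo. Responses are % of 2-methylthio-ADP response with DMSO only; n=4–8.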
# [9] = target: T2, Adenosine receptor A3 (Homo sapiens); assay: Displacement of [3H]ABMECA from human adenosine A3 receptor expressed in CHO cells at 10 uM; format: cell-based; conditions: in the assay text read “[125I]ABMECA” for “[3H]ABMECA”
# Outline: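 Non-specific binding was defined with 1 µM AB-MECA. Samples were filtered on GF/B and radioactivity was counted. Results are % displacement at the tested concentration, mean ± SEM of four experiments in triplicate.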
# Chain of Adenosine receptor A2a (Homo sapiens) (P29274 whole entry): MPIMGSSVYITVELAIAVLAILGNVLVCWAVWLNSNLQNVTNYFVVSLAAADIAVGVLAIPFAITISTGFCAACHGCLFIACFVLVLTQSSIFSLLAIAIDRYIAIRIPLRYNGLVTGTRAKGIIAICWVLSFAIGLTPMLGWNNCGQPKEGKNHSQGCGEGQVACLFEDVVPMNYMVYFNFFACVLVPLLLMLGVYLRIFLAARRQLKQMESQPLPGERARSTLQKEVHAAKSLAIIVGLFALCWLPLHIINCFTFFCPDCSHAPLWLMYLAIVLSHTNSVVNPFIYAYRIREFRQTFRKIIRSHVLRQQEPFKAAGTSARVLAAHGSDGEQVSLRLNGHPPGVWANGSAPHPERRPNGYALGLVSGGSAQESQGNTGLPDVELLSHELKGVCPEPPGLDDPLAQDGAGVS
# Chain of P2Y purinoceptor 12 (Q9H244 whole entry): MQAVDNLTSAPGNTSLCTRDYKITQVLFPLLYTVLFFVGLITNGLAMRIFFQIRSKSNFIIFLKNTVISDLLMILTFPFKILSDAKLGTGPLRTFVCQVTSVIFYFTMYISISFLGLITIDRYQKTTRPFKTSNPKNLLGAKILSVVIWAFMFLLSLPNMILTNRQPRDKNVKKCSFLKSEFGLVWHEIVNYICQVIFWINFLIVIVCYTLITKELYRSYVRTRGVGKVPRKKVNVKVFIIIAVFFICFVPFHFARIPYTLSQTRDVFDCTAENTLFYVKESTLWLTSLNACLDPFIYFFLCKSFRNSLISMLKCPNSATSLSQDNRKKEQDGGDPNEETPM
SMILES,Activity [1],inhibition [2],Activity [3],Activity [4],Activity [5],inhibition [6],Activity [7],IC50 [8],Activity [9]
CCCCCSc1nc(N)cc(OS(=O)(=O)c2ccccc2Cl)n1,4%,8%,58%,1%,95%,10%,23%,–,–
Cc1ccc(S(=O)(=O)Oc2cc(N)nc(SCCN)n2)cc1,3%,10%,37%,18%,96%,7%,36%,8.08 µM,–
Cc1ccc(S(=O)(=O)NCCSc2nc(N)cc(=O)[nH]2)cc1,6%,5%,51%,1%,89%,3%,–,–,44%
CCCCCSc1nc(N)cc(O)n1,–,–,63%,–,100%,–,–,–,–
Nc1cc(=O)[nH]c(SCCO)n1,–,–,114%,–,99%,–,–,–,–
Cc1ccc(S(=O)(=O)Nc2cc(N)nc(SCCN)n2)cc1,–,–,91%,–,91%,–,–,–,–
CN(C)c1cccc2c(S(=O)(=O)Oc3cc(N)nc(SCCO)n3)cccc12,48%,7%,93%,1%,100%,5%,–,–,47%
CN(C)c1cccc2c(S(=O)(=O)Oc3cc(N)nc(SCCN)n3)cccc12,–,–,83%,–,99%,–,–,–,–
Nc1cc(=O)[nH]c(SC(c2ccccc2)(c2ccccc2)c2ccccc2)n1,–,–,81%,–,100%,–,–,–,–
Nc1cc(OS(=O)(=O)c2ccccc2Cl)nc(SCc2ccccc2Cl)n1,–,–,92%,–,96%,–,–,–,–
Nc1cc(OS(=O)(=O)c2ccccc2Cl)nc(SCCO)n1,–,–,110%,–,100%,–,–,–,–
O=C(Nc1ccccc1)Nc1cc(=O)[nH]c(SCc2ccccc2Cl)n1,–,–,91%,–,94%,–,–,–,–
O=c1cc(O)nc(SCc2ccccc2Cl)[nH]1,–,–,97%,–,96%,–,–,–,–
Cc1ccc(S(=O)(=O)Oc2cc(N)nc(SCc3ccccc3Cl)n2)cc1,–,–,68%,–,100%,–,–,–,–
CN(C)c1cccc2c(S(=O)(=O)Oc3cc(N)nc(SCC(F)(F)F)n3)cccc12,–,–,115%,–,104%,–,–,–,–
CN(C)c1cccc2c(S(=O)(=O)Oc3cc(N)nc(SCc4ccccc4Cl)n3)cccc12,–,–,96%,–,101%,–,–,–,–
Cc1ccc(S(=O)(=O)Oc2cc(N)nc(SCCNC(=O)OC(C)(C)C)n2)cc1,–,–,75%,–,97%,–,–,–,–
Nc1cc(OS(=O)(=O)c2ccccc2Cl)nc(SCC(F)(F)F)n1,–,–,97%,–,102%,–,–,–,–
Cc1ccc(S(=O)(=O)Oc2cc(N)nc(SCCO)n2)cc1,2%,2%,57%,1%,99%,4%,–,–,46%
Nc1cc(OCc2ccccc2Cl)nc(SCc2ccccc2Cl)n1,–,–,86%,–,95%,–,–,–,–
Cc1ccc(S(=O)(=O)Oc2cc(N)nc(SCC(F)(F)F)n2)cc1,–,–,105%,–,101%,–,–,–,–
CSc1nc(N)cc(OS(=O)(=O)c2ccc(C)cc2)n1,–,–,120%,–,96%,–,–,–,–
CC(C)(C)OC(=O)NCCSc1nc(N)cc(=O)[nH]1,7%,3%,40%,7%,76%,8%,–,–,21%
Nc1cc(=O)[nH]c(SCc2ccccc2Cl)n1,–,–,88%,–,101%,–,–,–,–
CCCCCSc1nc(N)cc(OS(=O)(=O)c2ccc(C)cc2)n1,–,–,96%,–,88%,–,–,–,–
Cn1c(SCc2ccccc2Cl)nc(N)cc1=O,–,–,61%,–,88%,–,–,–,–
